Measured values from ChEMBL document CHEMBL1221374, “Synthesis, proapoptotic screening, and structure-activity relationships of novel aza-lupane triterpenoids” (Bioorg Med Chem Lett, 2010).

Key:
OVCAR-3 [1] = assay: Cytotoxicity against human OVCAR-3 cells after 72 hrs by MTS assay; type: functional, cell-based; conditions: OVCAR-3, 72 h
A-375 = assay: Cytotoxicity against human A375 cells after 72 hrs by MTS assay; type: functional, cell-based; conditions: A-375, 72 h
Procedure, shortened: (§1)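 Cells (1 × 10^4/well) seeded the evening before. Compounds were taken from 10 mM DMSO stock into growth medium and tested at 2, 10, 25, 50 and 75 µM, four wells each, with DMSO-matched controls. Exposure was 72 h, then MTS reagent for 1.5-4 h at 37 °C, and formazan A490 was read against DMSO-treated cells. IC50 is the mean of four wells from one experiment, or of three experiments where stated.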

MCF7 = assay: Cytotoxicity against human MCF7 cells after 72 hrs by MTS assay; type: functional, cell-based; conditions: MCF7, 72 h; procedure, shortened: as §1
HT-29 = assay: Cytotoxicity against human HT-29 cells after 72 hrs by MTS assay; type: functional, cell-based; conditions: HT-29, 72 h; procedure, shortened: as §1
SK-MEL-2 = assay: Cytotoxicity against human SK-MEL-2 cells after 72 hrs by MTS assay; type: functional, cell-based; conditions: SK-MEL-2, 72 h; procedure, shortened: as §1
Daoy = assay: Cytotoxicity against human DaOY cells after 72 hrs by MTS assay; type: functional, cell-based; procedure, shortened: as §1
[2] = Cytotoxicity against human LN229 cells after 72 hrs by MTS assay; type: functional, cell-based; conditions: LN-229, 72 h; procedure, shortened: as §1
OVCAR-3 [3] = assay: Cytotoxicity against human OVCAR-3 cells after 120 hrs by MTS assay; conditions: OVCAR-3, 120 h
SK-MEL-2 (Homo sapiens) [4] = assay: Induction of apoptosis in human SK-MEL-2 cells assessed as necrotic cells at 7.5 uM after 16 hrs by annexin assay
SK-MEL-2 (Homo sapiens) [5] = assay: Induction of apoptosis in human SK-MEL-2 cells assessed as apoptotic cells at 7.5 uM after 16 hrs by annexin assay

| SMILES | IC50 (OVCAR-3 [1]) | IC50 (A-375) | IC50 (MCF7) | IC50 (HT-29) | IC50 (SK-MEL-2) | IC50 (Daoy) | IC50 [2] | IC50 (OVCAR-3 [3]) | Activity (SK-MEL-2 (Homo sapiens) [4]) | Activity (SK-MEL-2 (Homo sapiens) [5]) |
| --- | --- | --- | --- | --- | --- | --- | --- | --- | --- | --- |
| C=C(C)[C@@H]1CC[C@]2(C(=O)O)CC[C@]3(C)[C@H](CC[C@@H]4[C@@]5(C)CCC(NCCO)C(C)(C)[C@@H]5CC[C@]43C)[C@@H]12 (some centres not stated) | 28 µM | 14 µM | 35 µM | 16 µM | 36 µM | < 2 µM |  |  |  |  |
| C=C(C)[C@@H]1CC[C@]2(C(=O)O)CC[C@]3(C)[C@H](CC[C@@H]4[C@@]5(C)CCC(NCCc6ccc(O)cc6)C(C)(C)[C@@H]5CC[C@]43C)[C@@H]12 (some centres not stated) | 6 µM | 5 µM | 6 µM | 4 µM | 6 µM | 6 µM | 5 µM |  |  |  |
| C=C(C)[C@@H]1CC[C@]2(C(=O)O)CC[C@]3(C)[C@H](CC[C@@H]4[C@@]5(C)CCC(NCCc6ccc(O)c(O)c6)C(C)(C)[C@@H]5CC[C@]43C)[C@@H]12 (some centres not stated) | 22 µM |  | 37 µM | 65 µM | 19 µM | 30 µM | 29 µM |  |  |  |
| C=C(C)[C@@H]1CC[C@]2(C(=O)O)CC[C@]3(C)[C@H](CC[C@@H]4[C@@]5(C)CCC(NCc6ccc7c(c6)OCO7)C(C)(C)[C@@H]5CC[C@]43C)[C@@H]12 (some centres not stated) | > 75 µM | > 75 µM | > 75 µM | > 75 µM | 29 µM | 38 µM | > 75 µM |  |  |  |
| C=C(C)[C@@H]1CC[C@]2(CO)CC[C@]3(C)[C@H](CC[C@@H]4[C@@]5(C)CCC(N)C(C)(C)[C@@H]5CC[C@]43C)[C@@H]12 (some centres not stated) | 5 µM | 2 µM | 5 µM | 2 µM | 9 µM | 19 µM | < 2 µM |  |  |  |
| C=C(C)[C@@H]1CC[C@]2(CO)CC[C@]3(C)[C@H](CC[C@@H]4[C@@]5(C)CCC(NCCO)C(C)(C)[C@@H]5CC[C@]43C)[C@@H]12 (some centres not stated) | 5 µM | 2 µM | 5 µM | 2 µM | < 2 µM | 6 µM | 4 µM |  |  |  |
| C=C(CO)[C@@H]1CC[C@]2(CO)CC[C@]3(C)[C@H](CC[C@@H]4[C@@]5(C)CC[C@H](NCCO)C(C)(C)[C@@H]5CC[C@]43C)[C@@H]12 | 39 µM | 16 µM | 41 µM | 65 µM | 34 µM | 29 µM | 37 µM |  |  |  |
| C=C(CO)[C@@H]1CC[C@]2(CO)CC[C@]3(C)[C@H](CC[C@@H]4[C@@]5(C)CC[C@H](NCCc6ccc(O)c(O)c6)C(C)(C)[C@@H]5CC[C@]43C)[C@@H]12 | 18 µM | 6 µM | 31 µM | 37 µM | 24 µM | 34 µM | 17 µM |  |  |  |
| C=C(CO)[C@@H]1CC[C@]2(CO)CC[C@]3(C)[C@H](CC[C@@H]4[C@@]5(C)CC[C@H](NCc6ccc7c(c6)OCO7)C(C)(C)[C@@H]5CC[C@]43C)[C@@H]12 |  | > 75 µM | 75 µM | > 75 µM | 17 µM | 16 µM | 73 µM | 20 µM |  |  |
| C=C(CO)[C@@H]1CC[C@]2(CO)CC[C@]3(C)[C@H](CC[C@@H]4[C@@]5(C)CC[C@H](NCCOC)C(C)(C)[C@@H]5CC[C@]43C)[C@@H]12 |  | 18 µM | 40 µM | 47 µM | 38 µM | 34 µM | 38 µM | 40 µM |  |  |
| C=C(CNCCO)[C@@H]1CC[C@]2(CO)CC[C@]3(C)[C@H](CC[C@@H]4[C@@]5(C)CCC(=O)C(C)(C)[C@@H]5CC[C@]43C)[C@@H]12 | 67 µM | 10 µM | 47 µM | 45 µM | 45 µM | 47 µM | 16 µM |  |  |  |
| C=C(CNCCO)[C@@H]1CC[C@]2(CO)CC[C@]3(C)[C@H](CC[C@@H]4[C@@]5(C)CCC(N)C(C)(C)[C@@H]5CC[C@]43C)[C@@H]12 (some centres not stated) |  | 5 µM | 2 µM | < 2 µM | 6 µM | 5 µM | 12 µM |  | < 15% | > 60% |
| C=C(CNCCO)[C@@H]1CC[C@]2(CO)CC[C@]3(C)[C@H](CC[C@@H]4[C@@]5(C)CCC(NCCc6ccc(O)cc6)C(C)(C)[C@@H]5CC[C@]43C)[C@@H]12 (some centres not stated) |  | 2 µM | 4 µM | < 2 µM | 5 µM | < 2 µM | 14 µM | 40 µM | < 15% | > 60% |
| C=C(CNCCO)[C@@H]1CC[C@]2(CO)CC[C@]3(C)[C@H](CC[C@@H]4[C@@]5(C)CCC(NCc6ccc7c(c6)OCO7)C(C)(C)[C@@H]5CC[C@]43C)[C@@H]12 (some centres not stated) |  | 5 µM | 13 µM | 5 µM | 4 µM | 13 µM | 32 µM | 64 µM |  |  |
| C=C(CNCCc1ccc(O)cc1)[C@@H]1CC[C@]2(CO)CC[C@]3(C)[C@H](CC[C@@H]4[C@@]5(C)CCC(N)C(C)(C)[C@@H]5CC[C@]43C)[C@@H]12 (some centres not stated) |  | < 2 µM | 5 µM | 2 µM | 3 µM | < 2 µM | < 2 µM |  | < 15% | > 60% |
| C=C(CNCCc1ccc(O)cc1)[C@@H]1CC[C@]2(CO)CC[C@]3(C)[C@H](CC[C@@H]4[C@@]5(C)CCC(NCCO)C(C)(C)[C@@H]5CC[C@]43C)[C@@H]12 (some centres not stated) |  | 5 µM | 5 µM | 5 µM | 6 µM | 2 µM | 6 µM |  | < 15% | > 60% |
| C=C(C)[C@@H]1CC[C@]2(C(=O)O)CC[C@]3(C)[C@H](CC[C@@H]4[C@@]5(C)CC[C@H](O)C(C)(C)[C@@H]5CC[C@]43C)[C@@H]12 [BETULINIC ACID] |  | 22 µM | 30 µM | 31 µM | 7 µM | 11 µM | 29 µM | 40 µM |  |  |
